Results gathered from unrelated publications.
Each line is one published result; the experiments were not run side by side.
Organism: Plasmodium falciparum
Read-out: parasite growth

Compound	test	system	conditions	IC50
CO[C@H]1/C=C/O[C@@]2(C)Oc3c(C)c(O)c4c(O)c(c(/C=N/N5CCN(C6CCCC6)CC5)c(O)c4c3C2=O)NC(=O)/C(C)=C\C=C\[C@H](C)[C@H](O)[C@@H](C)[C@@H](O)[C@@H](C)[C@H](OC(C)=O)[C@@H]1C	SYBR Green	3D7	blood stage	238 nM
CCC1=C(CC)/C(=C/c2[nH]c(Cc3ccc(Cl)cc3)cc2Cc2ccc(Cl)cc2)N=C1c1ccc[nH]1	SYBR Green	D6	72 h, blood stage	79.6 nM
CCN(CC)CCCC(C)Nc1ccnc2cc(Cl)ccc12 (stereo not shown)	–	–	72 h, blood stage	28.2 nM
N=C(CC(O)c1cc2cccnc2c2cccnc12)Nc1ccc(F)cc1 (stereo not shown)	ELISA	3D7	72 h, blood stage	3200 nM
COc1ccc2cc1Oc1ccc(cc1)C[C@H]1c3c(cc4c(c3Oc3cc5c(cc3OC)CCN(C)[C@@H]5C2)OCO4)CCN1C	SYBR Green	3D7	blood stage	664 nM
CC1=C(C)/C(=C/c2[nH]c(Cc3ccc(OC(F)(F)F)cc3)cc2Cc2ccc(OC(F)(F)F)cc2)N=C1c1ccc[nH]1	SYBR Green	D6	72 h, blood stage	1300 nM
CC[C@H](CC[C@@H](C)[C@H]1CC[C@H]2[C@@H]3CC=C4C[C@@H](O)CC[C@]4(C)[C@H]3CC[C@]12C)C(C)C	SYBR Green	3D7	48 h, blood stage	9.29 µg/mL
Cc1[nH]c(/C=C2\N=C(c3ccc[nH]3)C3=C2OCCO3)cc1Cc1ccc(OC(F)(F)F)cc1	SYBR Green	D6	72 h, blood stage	30.3 nM
N=C(CC(O)c1nc2cc(F)ccc2c2ccc(F)cc12)Nc1ccc(F)cc1 (stereo not shown)	ELISA	DD2	72 h, drug-resistant strain, blood stage	936 nM
CO[C@H]1/C=C/O[C@@]2(C)Oc3c(C)c(O)c4c(O)c(c(/C=N/N5CCN(C)CC5)c(O)c4c3C2=O)NC(=O)/C(C)=C\C=C\[C@H](C)[C@H](O)[C@@H](C)[C@@H](O)[C@@H](C)[C@H](OC(C)=O)[C@@H]1C	–	NF54	blood stage	900 nM
N=C(CC(O)c1cc2c(F)cc(F)cc2c2cc(C(F)(F)F)ccc12)Nc1ccc(Br)cc1 (stereo not shown)	ELISA	3D7	72 h, blood stage	6.1 nM
CC(C)(C)CC(C)(C)c1ccc(O)c(Cc2ccc(Cl)cc2Cl)c1	–	NF54	blood stage	16300 nM
N=C(CC(O)c1nc2ccccc2c2ccccc12)Nc1ccc(F)cc1 (stereo not shown)	ELISA	DD2	72 h, drug-resistant strain, blood stage	89.2 nM
COC1=CC(c2ccc[nH]2)=N/C1=C\c1[nH]c(C(=O)O)cc1Cc1ccc(OC(F)(F)F)cc1	SYBR Green	D6	72 h, blood stage	> 2500 nM
CCCCCCCCNC(C)C(O)c1ccc(SC(C)C)cc1 (stereo not shown)	–	NF54	blood stage	72.6 nM
N=C(CC(O)c1nc2ccccc2c2ccc(Br)cc12)Nc1ccc(F)cc1 (stereo not shown)	ELISA	3D7	72 h, blood stage	19.5 nM
CC1=C(C)/C(=C/c2cc(-c3ccc(Cl)cc3)c(C)[nH]2)N=C1c1ccc[nH]1	SYBR Green	D6	72 h, blood stage	> 2500 nM
Cc1ccc(N(CC2=NCCN2)c2cccc(O)c2)cc1	–	NF54	blood stage	36600 nM
CCC1=C(CC)/C(=C/c2cc(Cc3ccc(OC(F)(F)F)cc3)c(C)[nH]2)N=C1c1ccc[nH]1	SYBR Green	D6	72 h, blood stage	265 nM
N=C(CC(O)c1nc2ccccc2c2ccc(Cl)cc12)Nc1ccc(F)cc1 (stereo not shown)	ELISA	DD2	72 h, drug-resistant strain, blood stage	49.9 nM
CCN(CC)CCCC(C)Nc1ccnc2cc(Cl)ccc12 (stereo not shown)	SYBR Green	3D7	blood stage	22.4 nM
O=C1C(O)=C([C@H]2CC[C@H](c3ccc(Cl)cc3)CC2)C(=O)c2ccccc21	SYBR Green	D6	72 h, blood stage	0.106 nM
